# Assay results: ChEMBL document CHEMBL2177098, “Synthesis and evaluation of novel ¹⁸F labeled 2-pyridinylbenzoxazole and 2-pyridinylbenzothiazole derivatives as ligands for positron emission tomography (PET) imaging of β-amyloid plaques” (J Med Chem, 2012); call rule not given here
# pKi: −log10 of the molar value.
# What was measured:
# Intestine [1] = assay: Drug uptake in ICR mouse intestine assessed per organ at 370 kBq/100 ul, iv at 30 mins by gamma-counting analysis; format: ADME, organism-based; conditions: in vivo, 0.5 h
# Method in brief: (§1)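 Male ICR mice (5 weeks, about 20 g) got 18F tracer in saline (370 KBq per 100 μL) via tail vein; n = 5 per time point, killed at 2, 10, 30, 60 min. Organs removed and γ-counted against diluted injectate; expressed as % injected dose per organ.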
# Intestine [2] = assay: Drug uptake in ICR mouse intestine assessed per organ at 370 kBq/100 ul, iv at 10 mins by gamma-counting analysis; format: ADME, organism-based; conditions: in vivo; method in brief: as §1
# Intestine [3] = assay: Drug uptake in ICR mouse intestine assessed per organ at 370 kBq/100 ul, iv at 2 mins by gamma-counting analysis; format: ADME, organism-based; conditions: in vivo; method in brief: as §1
# Stomach [4] = assay: Drug uptake in ICR mouse stomach assessed per organ at 370 kBq/100 ul, iv at 60 mins by gamma-counting analysis; format: ADME, organism-based; conditions: in vivo, 1 h
# Method in brief: (§2)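 Normal male ICR mice (5 weeks, about 20 g) received the ¹⁸F tracer in saline (370 KBq per 100 μL) by tail-vein injection. Groups of n = 5 were killed at 2, 10, 30 and 60 min. Organs were removed, weighed and γ-counted against diluted aliquots of the injectate, giving % dose per gram. Stomach and intestine were expressed per organ. The brain ratio is 2 min/60 min uptake. Values are mean ± SD.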
# Stomach [5] = assay: Drug uptake in ICR mouse stomach assessed per organ at 370 kBq/100 ul, iv at 30 mins by gamma-counting analysis; format: ADME, organism-based; conditions: in vivo, 0.5 h; method in brief: as §1
# Stomach [6] = assay: Drug uptake in ICR mouse stomach assessed per organ at 370 kBq/100 ul, iv at 10 mins by gamma-counting analysis; format: ADME, organism-based; conditions: in vivo; method in brief: as §1
# Stomach [7] = assay: Drug uptake in ICR mouse stomach assessed per organ at 370 kBq/100 ul, iv at 2 mins by gamma-counting analysis; format: ADME, organism-based; conditions: in vivo; method in brief: as §1
# Kidney [8] = assay: Drug uptake in ICR mouse kidney at 370 kBq/100 ul, iv at 60 mins by gamma-counting analysis; format: ADME, organism-based; conditions: in vivo, 1 h
# Method in brief: (§3)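 Male ICR mice (5 weeks, about 20 g) got 18F tracer in saline (370 KBq per 100 μL) via tail vein; n = 5 per time point, killed at 2, 10, 30, 60 min. Organs weighed and γ-counted; percent dose per gram wet tissue from comparison with diluted injectate aliquots.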
# Kidney [9] = assay: Drug uptake in ICR mouse kidney at 370 kBq/100 ul, iv at 30 mins by gamma-counting analysis; format: ADME, organism-based; conditions: in vivo, 0.5 h; method in brief: as §3
# Kidney [10] = assay: Drug uptake in ICR mouse kidney at 370 kBq/100 ul, iv at 10 mins by gamma-counting analysis; format: ADME, organism-based; conditions: in vivo; method in brief: as §3
# Lung [11] = assay: Drug uptake in ICR mouse lung at 370 kBq/100 ul, iv at 60 mins by gamma-counting analysis; format: ADME, organism-based; conditions: in vivo, 1 h; method in brief: as §3
# Kidney [12] = assay: Drug uptake in ICR mouse kidney at 370 kBq/100 ul, iv at 2 mins by gamma-counting analysis; format: ADME, organism-based; conditions: in vivo; method in brief: as §3
# Lung [13] = assay: Drug uptake in ICR mouse lung at 370 kBq/100 ul, iv at 30 mins by gamma-counting analysis; format: ADME, organism-based; conditions: in vivo, 0.5 h; method in brief: as §3
# Lung [14] = assay: Drug uptake in ICR mouse lung at 370 kBq/100 ul, iv at 10 mins by gamma-counting analysis; format: ADME, organism-based; conditions: in vivo; method in brief: as §3
# Lung [15] = assay: Drug uptake in ICR mouse lung at 370 kBq/100 ul, iv at 2 mins by gamma-counting analysis; format: ADME, organism-based; conditions: in vivo; method in brief: as §3
# Spleen [16] = assay: Drug uptake in ICR mouse spleen at 370 kBq/100 ul, iv at 60 mins by gamma-counting analysis; format: ADME, organism-based; conditions: in vivo, 1 h; method in brief: as §3
# Spleen [17] = assay: Drug uptake in ICR mouse spleen at 370 kBq/100 ul, iv at 10 mins by gamma-counting analysis; format: ADME, organism-based; conditions: in vivo; method in brief: as §3
# Spleen [18] = assay: Drug uptake in ICR mouse spleen at 370 kBq/100 ul, iv at 30 mins by gamma-counting analysis; format: ADME, organism-based; conditions: in vivo, 0.5 h; method in brief: as §3
# Spleen [19] = assay: Drug uptake in ICR mouse spleen at 370 kBq/100 ul, iv at 2 mins by gamma-counting analysis; format: ADME, organism-based; conditions: in vivo; method in brief: as §3
# Liver [20] = assay: Drug uptake in ICR mouse liver at 370 kBq/100 ul, iv at 60 mins by gamma-counting analysis; format: ADME, organism-based; conditions: in vivo, 1 h; method in brief: as §3
# Liver [21] = assay: Drug uptake in ICR mouse liver at 370 kBq/100 ul, iv at 30 mins by gamma-counting analysis; format: ADME, organism-based; conditions: in vivo, 0.5 h; method in brief: as §3
# Liver [22] = assay: Drug uptake in ICR mouse liver at 370 kBq/100 ul, iv at 2 mins by gamma-counting analysis; format: ADME, organism-based; conditions: in vivo; method in brief: as §3
# Liver [23] = assay: Drug uptake in ICR mouse liver at 370 kBq/100 ul, iv at 10 mins by gamma-counting analysis; format: ADME, organism-based; conditions: in vivo; method in brief: as §3
# Heart [24] = assay: Drug uptake in ICR mouse heart at 370 kBq/100 ul, iv at 60 mins by gamma-counting analysis; format: ADME, organism-based; conditions: in vivo, 1 h; method in brief: as §3
# Heart [25] = assay: Drug uptake in ICR mouse heart at 370 kBq/100 ul, iv at 30 mins by gamma-counting analysis; format: ADME, organism-based; conditions: in vivo, 0.5 h; method in brief: as §3
# Heart [26] = assay: Drug uptake in ICR mouse heart at 370 kBq/100 ul, iv at 10 mins by gamma-counting analysis; format: ADME, organism-based; conditions: in vivo; method in brief: as §3
# Brain [27] = assay: Drug uptake in ICR mouse brain at 370 kBq/100 ul, iv at 60 mins by gamma-counting analysis; format: ADME, organism-based; conditions: in vivo, 1 h; method in brief: as §3
# Heart [28] = assay: Drug uptake in ICR mouse heart at 370 kBq/100 ul, iv at 2 mins by gamma-counting analysis; format: ADME, organism-based; conditions: in vivo; method in brief: as §3
# Brain [29] = assay: Drug uptake in ICR mouse brain at 370 kBq/100 ul, iv at 30 mins by gamma-counting analysis; format: ADME, organism-based; conditions: in vivo, 0.5 h; method in brief: as §3
# Brain [30] = assay: Drug uptake in ICR mouse brain at 370 kBq/100 ul, iv at 10 mins by gamma-counting analysis; format: ADME, organism-based; conditions: in vivo; method in brief: as §3
# Brain [31] = assay: Drug uptake in ICR mouse brain at 370 kBq/100 ul, iv at 2 mins by gamma-counting analysis; format: ADME, organism-based; conditions: in vivo; method in brief: as §3
# Blood [32] = assay: Drug uptake in ICR mouse blood at 370 kBq/100 ul, iv at 30 mins by gamma-counting analysis; format: ADME, organism-based; conditions: in vivo, 0.5 h; method in brief: as §3
# Blood [33] = assay: Drug uptake in ICR mouse blood at 370 kBq/100 ul, iv at 60 mins by gamma-counting analysis; format: ADME, organism-based; conditions: in vivo, 1 h; method in brief: as §3
# Blood [34] = assay: Drug uptake in ICR mouse blood at 370 kBq/100 ul, iv at 10 mins by gamma-counting analysis; format: ADME, organism-based; conditions: in vivo; method in brief: as §3
# Blood [35] = assay: Drug uptake in ICR mouse blood at 370 kBq/100 ul, iv at 2 mins by gamma-counting analysis; format: ADME, organism-based; conditions: in vivo; method in brief: as §3
# Brain [36] = assay: Drug uptake in healthy human brain at 370 KBq/100 ul after 1 hr by autoradiographic analysis; format: ADME, tissue-based; conditions: in vitro
# [37] = Displacement of [125I]-IMPY from amyloid beta (1 to 42) fibrils after 2 hrs by gamma-counting analysis
# Method in brief: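 Competition binding with aggregated Aβ1-42 fibrils and [125I]IMPY (60000−100000 cpm/100 μL) in 0.05% BSA (1 mL total); inhibitors 10⁻⁴−10^−8.5 M in ethanol. Incubated 37 °C for 2 h, then GF/B vacuum filtration with PBS (0.02 M, pH 7.4) washes and γ counting. Three repeats; IC50 converted to Ki by Cheng−Prusoff.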
# Brain [38] = assay: Drug uptake in wild type C57BL6 mouse brain at 370 KBq/100 ul after 1 hr by autoradiographic analysis; format: ADME, tissue-based; conditions: in vitro
# Method in brief: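 Paraffin brain sections from 12-month-old male control C57BL6 mice were deparaffinized through xylene and graded ethanol, then held in PBS (0.2 M, pH 7.4) for 30 min. They were incubated with the ¹⁸F tracer (370 KBq per 100 μL) for 1 h at room temperature. Sections were washed in 40% EtOH, rinsed with water for 1 min, dried, and exposed to a phosphor plate for 2 h. The same sections were then stained with thioflavin S.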
# [39] = n-Octanol-PBS buffer partition coefficient, log D of the compound at 1.5 MBq after 3 mins at pH 7.4; format: physicochemical
# Method in brief: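 The tracer was partitioned between n-octanol and PBS by vortexing for 3 min at room temperature, then centrifuged for 5 min at 3000 rpm. Samples of the octanol (50 μL) and aqueous (500 μL) layers were counted. log D is the log of the octanol/PBS counts-per-gram ratio. The octanol layer was repartitioned until values were consistent. Measured in triplicate and repeated three times.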
# Brain [40] = assay: Ratio of drug uptake in brain at 2 mins to drug uptake in brain at 60 mins in ICR mouse at 370 KBq/100 ul, iv; format: ADME, organism-based; conditions: in vivo; method in brief: as §2
# Bone [41] = assay: Drug uptake in ICR mouse bone at 370 kBq/100 ul, iv at 60 mins by gamma-counting analysis; format: ADME, organism-based, Bone element; conditions: in vivo, 1 h; method in brief: as §3
# Bone [42] = assay: Drug uptake in ICR mouse bone at 370 kBq/100 ul, iv at 30 mins by gamma-counting analysis; format: ADME, organism-based, Bone element; conditions: in vivo, 0.5 h; method in brief: as §3
# Bone [43] = assay: Drug uptake in ICR mouse bone at 370 kBq/100 ul, iv at 2 mins by gamma-counting analysis; format: ADME, organism-based, Bone element; conditions: in vivo; method in brief: as §3
# Bone [44] = assay: Drug uptake in ICR mouse bone at 370 kBq/100 ul, iv at 10 mins by gamma-counting analysis; format: ADME, organism-based, Bone element; conditions: in vivo; method in brief: as §3
# Intestine [45] = assay: Drug uptake in ICR mouse intestine assessed per organ at 370 kBq/100 ul, iv at 60 mins by gamma-counting analysis; format: ADME, organism-based; conditions: in vivo, 1 h; method in brief: as §1
compound,measurement,setting,value
CNc1ccc(-c2nc3ccc(OCC[18F])cc3s2)cn1,Drug uptake,Intestine [1],25.23 %ID
same,Drug uptake,Intestine [2],11.15 %ID
same,Drug uptake,Intestine [3],12.06 %ID
same,Drug uptake,Stomach [4],3.67 %ID
same,Drug uptake,Stomach [5],4.63 %ID
same,Drug uptake,Stomach [6],5.61 %ID
same,Drug uptake,Stomach [7],3.61 %ID
same,Drug uptake,Kidney [8],3.45 % ID/g
same,Drug uptake,Kidney [9],3.62 % ID/g
same,Drug uptake,Kidney [10],4.42 % ID/g
same,Drug uptake,Lung [11],2.72 % ID/g
same,Drug uptake,Kidney [12],9.57 % ID/g
same,Drug uptake,Lung [13],3.57 % ID/g
same,Drug uptake,Lung [14],3.02 % ID/g
same,Drug uptake,Lung [15],5.85 % ID/g
same,Drug uptake,Spleen [16],2.86 % ID/g
same,Drug uptake,Spleen [17],3.29 % ID/g
same,Drug uptake,Spleen [18],2.87 % ID/g
same,Drug uptake,Spleen [19],4.52 % ID/g
same,Drug uptake,Liver [20],3.06 % ID/g
same,Drug uptake,Liver [21],4.28 % ID/g
same,Drug uptake,Liver [22],10.4 % ID/g
same,Drug uptake,Liver [23],5.94 % ID/g
same,Drug uptake,Heart [24],3.7 % ID/g
same,Drug uptake,Heart [25],3.33 % ID/g
same,Drug uptake,Heart [26],3.11 % ID/g
same,Drug uptake,Brain [27],2.83 % ID/g
same,Drug uptake,Heart [28],5.59 % ID/g
same,Drug uptake,Brain [29],3.38 % ID/g
same,Drug uptake,Brain [30],4.54 % ID/g
same,Drug uptake,Brain [31],7.87 % ID/g
same,Drug uptake,Blood [32],4.45 % ID/g
same,Drug uptake,Blood [33],4.45 % ID/g
same,Drug uptake,Blood [34],3.94 % ID/g
same,Drug uptake,Blood [35],4.31 % ID/g
same,Drug uptake,Brain [36],Not Active
same,pKi,[37],8.00
same,Drug uptake,Brain [38],Not Active
same,logD at 0.05 h,[39],3.59
same,Ratio,Brain [40],2.78
same,Drug uptake,Bone [41],6.7 % ID/g
same,Drug uptake,Bone [42],3.77 % ID/g
same,Drug uptake,Bone [43],2.04 % ID/g
same,Drug uptake,Bone [44],2.43 % ID/g
same,Drug uptake,Intestine [45],19 %ID
